Screen size: about 2,400 compounds; fewer than 10 were called active.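 The calls were made as follows: active = average inhibition across replicates above the hit cutoff set in the earlier primary screen; inactive = the rest.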 The list is a sample of the results.
Target: Procathepsin L (Homo sapiens) (UniProt P07711)
Experiment: CTSL1 protease inhibition confirmation – biochemical, QFRET, triplicate, counter-screen for PFM18AAP inhibitor project (AID 2178);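 also: 0% = median of test compound wells and 100% = Z-Phe-Ala-diazomethylketone 1 µM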
Settings: purified cathepsin L1, Z-Leu-Arg-MCA fluorescence; at 5.96 µM; hits give high values
Summary of the method: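 Material: purified cathepsin L1 / Compound dosing: single nominal compound dose of 5.96 µM, 0.59% DMSO / Schedule: 30 min compound preincubation, then 90 min with substrate, 25 °C / Signal: MCA fluorescence measured at substrate addition and at 90 min / Read-out: % inhibition from fluorescence gain versus inhibitor control / Replicates: triplicate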

Sequence of Procathepsin L (Homo sapiens) (P07711 whole entry, looked up): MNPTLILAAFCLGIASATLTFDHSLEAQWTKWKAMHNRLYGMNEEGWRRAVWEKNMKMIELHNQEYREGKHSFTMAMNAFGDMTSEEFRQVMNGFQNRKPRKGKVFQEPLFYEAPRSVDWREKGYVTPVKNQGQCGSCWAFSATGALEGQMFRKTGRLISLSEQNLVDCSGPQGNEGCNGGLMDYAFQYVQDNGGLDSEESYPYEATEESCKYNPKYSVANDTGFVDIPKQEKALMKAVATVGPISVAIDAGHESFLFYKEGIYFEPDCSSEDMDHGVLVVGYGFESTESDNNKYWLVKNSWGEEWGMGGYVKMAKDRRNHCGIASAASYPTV

Structure (SMILES) | inhibition
COc1ccc(OC)c(Nc2nc(-c3ccc(O)c(O)c3)cs2)c1 | 4.97% (inactive)
Cc1cc2nc3c(=O)n(Cc4ccccc4)c(=O)[nH]c3nc2cc1N | 2.68% (inactive)
Cc1cc(-c2ccc(/C=N/n3cnnc3)o2)c([N+](=O)[O-])cc1C | 1.38% (inactive)
O=C(CC(n1cncn1)C(Cl)(Cl)Cl)c1ccc([N+](=O)[O-])cc1 (stereo not given) | 1.47% (inactive)
Cc1ccc(Cl)cc1-c1ccc(/C=N/n2cnnc2)o1 | 3.57% (inactive)
COc1cc(S(=O)(=O)Nc2ncn[nH]2)ccc1Cl | 0.28% (inactive)
O=[N+]([O-])c1ccc(N2CCN(c3ccc(O)cc3)CC2)c(Cl)c1 | 0.99% (inactive)
COc1cccc2cc(-c3cc(=O)oc4cc(C)c(O)cc34)oc12 | -0.83% (inactive)
CC(=O)N(c1ccc2oc(=O)sc2c1)S(=O)(=O)c1ccc(C)cc1 | -0.05% (inactive)
O=S(=O)(c1ccc(NC(=S)NN=C(C2CC2)C2CC2)cc1)N1CCOCC1 | 0.19% (inactive)
COc1cc(NC(=S)N2CCCC(C)C2)c(OC)cc1Cl (stereo not given) | -10.4% (inactive)
Cc1ccsc1/C=N/Nc1ccc(Cl)nn1 | 0.84% (inactive)
COc1ccccc1-c1nnc(SCC(=O)Nc2cc(C)on2)o1 | 8.93% (inactive)
O=C(N/N=C/c1ccc(O)c(O)c1)C1c2ccccc2Oc2ccccc21 | -5.02% (inactive)
O=C(CN1CCN(S(=O)(=O)c2cc(Cl)ccc2Cl)CC1)c1ccc(O)c(O)c1 | -1.56% (inactive)
O=C(Cn1c[n+](CC(=O)c2ccc([N+](=O)[O-])cc2)cn1)c1ccc([N+](=O)[O-])cc1 | 13.7% (inactive)
Cc1ccc(NC(=O)c2c(NC(=O)CCC(=O)O)sc3c2CCCCC3)cc1 | 5.04% (inactive)
CC/C(C)=N/Nc1nc2sc3c(c2c(=O)[nH]1)CC(C)(C)OC3 | 2.48% (inactive)
Cn1sc(=O)c2cc(S(=O)(=O)NC3CC3)ccc21 | -0.58% (inactive)
CCOc1ccc(-n2c(O)c(/C=N/Nc3nnc(C)c(=O)[nH]3)c3ccccc3c2=O)cc1 | -0.55% (inactive)
Oc1cccc(/C=N/Nc2ccc(Cl)nn2)c1O | 2.12% (inactive)
Cc1c(CC(=O)N2CCN(C(=O)C3COc4ccccc4O3)CC2)c(=O)oc2c(O)c(O)ccc12 (stereo not given) | 0.56% (inactive)
O=C(CSC(=S)N1CCOCC1)c1cc(Br)cc(Br)c1O | -2.37% (inactive)
CNC(=O)c1c(NC(NC(=O)c2ccco2)C(=O)c2ccc(Cl)cc2)sc2c1CCCC2 (stereo not given) | -3.32% (inactive)
N#CCC(=O)N/N=C/c1ccc(SCC(=O)Nc2ccccc2)o1 | -1.02% (inactive)

Structure (SMILES) | inhibition
CC(=O)c1ccc(NC(=O)CCc2nnc3ccc(NCc4ccco4)nn23)cc1 | -4.62% (inactive)
c1ccc(-c2ccc3c(c2)NC(C2Nc4cc(-c5ccccc5)ccc4O2)O3)cc1 (stereo not given) | 0.56% (inactive)
CCN(CC)S(=O)(=O)c1cc([N+](=O)[O-])ccc1NNC(=O)Nc1ccccc1 | 5.14% (inactive)
COc1cc(Br)cc(/C=N/c2ncn[nH]2)c1O | -0.48% (inactive)
Oc1c(C(c2ccco2)N2CCC3(CC2)OCCO3)sc2ncnn12 (stereo not given) | -2.01% (inactive)
Cc1onc(-c2ccccc2)c1C(=O)NNC(=S)NC(=O)c1ccc(F)cc1 | 3.64% (inactive)
O=C(CSc1ncn[nH]1)Nc1nc(-c2cccc([N+](=O)[O-])c2)cs1 | 1.01% (inactive)
COc1ccc(/C=N/Nc2nc3ccccc3o2)cc1OC | -3.54% (inactive)
Cc1cc([N+](=O)[O-])c(-c2ccc(/C=N/n3cnnc3)o2)cc1Cl | 5.55% (inactive)
O=C(CSc1ncn[nH]1)Nc1nsc(-c2ccccc2)n1 | 1.95% (inactive)
NC(=O)c1c(Nc2nc3c(F)cccc3s2)sc2c1CCCC2 | 3.61% (inactive)
CCOC(=O)NNc1cc(C(F)(F)F)ccn1 | 4.25% (inactive)
Cc1cc(/C=N/Nc2ccc([N+](=O)[O-])cn2)c(C)n1-c1cccc(C(=O)O)c1 | 3.84% (inactive)
S=c1[nH]c(-c2cccs2)cn1-c1ccccc1 | -4.9% (inactive)
Cc1nccn1CC(=O)N/N=C/c1ccc(O)c(O)c1 | 5.14% (inactive)
Oc1ccc(-c2csc(Nc3cccnc3)n2)cc1 | 6.56% (inactive)
O=C(NNC(=O)c1ccco1)Nc1ccccc1 | 2.81% (inactive)
CCOCCCNC(=O)c1ccc(CS(=O)(=O)c2cccc(C(F)(F)F)c2)o1 | -1.17% (inactive)
ONC(=Nc1ccccc1)c1ccccc1Cl | 1.1% (inactive)
CCN1/C(=C/C(=S)Nc2ccccc2)Sc2ccccc21 | 0.64% (inactive)
OCCN1CCN(C(=S)c2ccc(-c3ccccc3)cc2)CC1 | -0.85% (inactive)
CCn1c(CNS(=O)(=O)c2ccc(Cl)cc2)n[nH]c1=S | 1.4% (inactive)
CC1(C)CC(=O)C/C(=N\NC(=O)c2cccs2)C1 | -0.13% (inactive)
Cc1ccnc(-n2sc3ccccc3c2=O)n1 | -1.29% (inactive)
Cc1nnc(SCC(=O)Nn2cnnc2)s1 | 1.95% (inactive)
